In the EternaBench riboswitch data:

Tested on: MS2 coat protein
Experiment: apparent Kd, MS2 coat protein; higher = weaker binding; RNA-MaP array; FMN 200 µM where present
In short: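 The apparent Kd is the median of filtered binding-curve fits, one per cluster, to green signal normalised to red-channel RNA signal and control-cluster median Fmax. The clusters were on Illumina sequencing chips, and stalled E. coli RNA polymerase had transcribed the designs on them. Titration used SNAP-549-labelled MS2 coat protein from 0.7 or 1.5 nM, doubling to 3 µM, without and then with constant ligand, in 100 mM Tris-HCl pH 7.5, 80 mM KCl, 4 mM MgCl2, BSA, DTT, yeast tRNA and Tween-20.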

[1] = designed as: OFF switch for flavin mononucleotide, no ligand
[2] = ligand present: flavin mononucleotide, designed as: OFF switch for flavin mononucleotide
[3] = designed as: ON switch for flavin mononucleotide, no ligand
[4] = ligand present: flavin mononucleotide, designed as: ON switch for flavin mononucleotide

Sequence | apparent Kd [1] [nM] | apparent Kd [2] [nM] | apparent Kd [3] [nM] | apparent Kd [4] [nM]
UAUAUAUAGUAAGGAUAUGUAUUCAUUUUAUAAACAGAAGGUACUGACAUGAGGAUCACCCAUGUUUUAGUGUGGGCAUGUAGA | 81.5 | 132 |  | 
UUGGACGUCGUAGGAUAUGUAGGAUAUUCCUACAUGAGGAUCACCCAUGUUGACAUGGAAGACGGACAGAAGGACGAUGUCCAU |  |  | 490 | 12.8
AGUAAGAUGCAGAAGGUGUCAGCGAGAGCUGCGACAUGAGGAUCACCCAUGUACUAGUGAGAGUACAAGGAUAUGCAUCUUACA |  |  | 313 | 45.7
UGGUACUCGGGAGGAUAUGGGAAGAUACAUGAGGAUCACCCAUGUUUAAGAAUGCCGAGAGGCAACUAGAAGGCCCUAGUACCU |  |  | 457 | 23.4
ACGACGAAAGUCGAACGAUGUAGCAGAAGGACAUGAGGAUCACCCAUGUCAGCUGUGACCAAAAUGUAGGAUAUGCUACAUCGA | 71.1 | 90.8 |  | 
AAUUAUUUAUGAGGAUAUUGUGGUGAAACACCACAAGAAGGCAUGAUACACAUGAGGAUCACCCAUGUGAGCCUUAUGCAUAUA | 20.3 | 115 |  | 
GGGUACAUGGGAGGAUAUGGGACAUGAGGAUCACCCAUGUGAAAAUUAAAUAUGCCGAGAGGCAACUAGAAGGCCCAUGUACCG |  |  | 31.1 | 15.3
ACCUCACACGUCAGGAUAUGCCUGCGGAUAUGCGGGUAGAAGGGACAUGAGGAUCACCCAUGUCUUUCGUGAUU | 15.8 | 21.1 |  | 
ACAAGAUCAGGAUAUACAUGAGGAUCACCCAUGUAUAUCAAAAAGGGACUUUCUUAAUGUAGAAGGGAUCUUGU | 13.3 | 12.8 |  | 
GUCUCGAUGUAAGGAUAUGCAGUGGAAUACACUGCAGAAGGUACAUGAGGAUCACCCAUGUAACUCUAAUAAUAAUAACGAGAC | 12 | 19.2 |  | 
CUUAAGGCAGGAUAUGCUUUUUGUGACAUGAGGAUCACCCAUGUGAUGCAGUUUGGGUGUGCAGAAGGGCCUGAGU | 364 | 172 |  | 
CGGCAUCAUGUAGGAUAUGCGUGGCGAAGCUAUGCAGAAGGACAUGAGGAUCACCCAUGUCUUACUGUGCGUACACAGUUGCCG | 6.29 | 11.2 |  | 
AUUAUGAAGCAGUUAUAACUCUAAACAUGAGGAUCACCCAUGUAGGAUAUCAGCACGAUAAGUGCUGAGAAGGACAUCUGCUUC | 15.3 | 18.4 |  | 
AAAUAGUUAGGAUAUACAUGAGGAUCACCCAUGUGGACUGAUGGCGAUUGAUUUAGUGGUAGAAGGGACUCAAA | 40.3 | 58.4 |  | 
GUUGGCUGAGGAUAUGCUUGCGUGCGUUUGUGUCGCGGGUGACAUGAGGAUCACCCAUGUAGAAGGUGGUCGGC | 1530 | 980 |  | 
AUAAAUAAGGCGCACAUGAGGAUCACCCAUGUACGGACUAGCAAGGAUAUCAGCGUCGGGUGCAAUGAGAAGGUGUGUGUCAAG |  |  | 45.1 | 74.4
GCACAUGGCAUAGGAUAUAGAUCGAUUGUUUAAAUAGGUAGUUGGACUUAACUAGAAGGAUGAAACAUGAGGAUCACCCAUGUA |  |  | 394 | 68
AGGGAGGAAGCUGAGGAUAUCGUAAGGAGGACAUGAGGAUCACCCAUGUGUGUGGAAUUGGAGGACGAGAAGGCAGAGGAGUGGG |  |  | 31.5 | 36
GCGUCAGAAUUAAUUGUGACAUACAGAAGGCAAAAUUAAGGAUAAGACAUGAGGAUCACCCAUGUUGAGGAUAUGUAGUGACGC | 8.7 | 7.57 |  | 
GGUUGGCGAGGAUAUACAUGAGGAUCACCCAUGUGGUCCUGUGAAAAAAAAAACCUUUGUAGAAGGCGCGGGUC | 292 | 281 |  | 
UGUUGUAUUACAGGAUAUCUAGUGUUUUUAUUUAGAGAAGGGUAUUCACAUGAGGAUCACCCAUGUAUAUACGAGGAAGUUGUG |  |  | 55.9 | 61.2
GGUUGUCAUAGUCAUCCUUUCCGUACAUGAGGAUCACCCAUGUAGGAUAUGCUACUCACAGAGUAGCAGAAGGGCGUGUGUCUU | 19 | 19.6 |  | 
GCAUGACAAAGUCAUGCAUAACGAACAUGAGGAUCACCCAUGUAGGAUAUGCUACUCAAAGAGUAGCAGAAGGACAUGUGCCUU | 34.2 | 263 |  | 
GCUUUAUAGAUCCAUUUUAACAACAUGAGGAUCACCCAUGUGCAGGAUAUCGAUUGUUUUAUUUUCGAGAAGGGCAAAUUCAGC | 35.2 | 87.7 |  | 

Sequence | apparent Kd [1] [nM] | apparent Kd [2] [nM] | apparent Kd [3] [nM] | apparent Kd [4] [nM]
AACAUGAGGAUCACCCAUGUCCCACCAGAAGGCUGGCGGCCACAGGAACGGCUGUGGCAAAUAACAGAGGAUAUGGUGAAUGCA |  |  | 80.8 | 16.1
GGGCUGUCAGGAUAUCGCGCGCGCGCGGAAAUGUGUGUGUGUGAGAAGGGACAUGAGGAUCACCCAUGUGGCCC | 35.6 | 36.8 |  | 
GGGCCCGGAGGAUAUACAAUUGUGUGUGGAAACGCGCGCGUACAUGAGGAUCACCCAUGUAGAAGGCCGGGCCC | 15.9 | 54.6 |  | 
UUAAUCUGAACAUGAGGAUCACCCAUGUAUCUUACCUUAGGACAGGAUAUAGAUGUUAAGAAUUACUAGAAGGGUCAGUAUAUU |  |  | 42.5 | 35.9
UUAAUUAUACAAGGAUAUCUAUUGUAGUUUCGACUAACAUGAGGAUCACCCAUGUAAAUAUGUUAAGAGAAGGUGUAUUUUAAA |  |  | 45.5 | 30.3
AAGCAGGUAAAUAAACUCAAUUACAUGAGGAUCACCCAUGUAUAGGAUAUCGUCAGGAAUACUGACGAGAAGGAUACAUCCUGC | 17.7 | 63.9 |  | 
GGAAAACAUGAGGAUCACCCAUGUGAGGAUAUCGAUGUCCACCCACCCGUGCGGGACUCGAGAAGGCACUUGGA | 44.4 | 148 |  | 
AUGUUGAGCAGUGUAUUAAUAAAACAUGAGGAUCACCCAUGUAGAAGGCACGAGCUGAUCGCUCGUGAGGAUAUACAUCACUGC | 5.15 | 5.9 |  | 
UAAGUGUGAGGAUAUUCGUAGUACACGGAGACGUGUAUUACGGAGAAGGCACAUGAGGAUCACCCAUGUUCCUU | 20.7 | 182 |  | 
CUGCAGUAAGGAUAUACAUGAGGAUCACCCAUGUAGCAACUUACAUAACGAAACGCAUGUAGAAGGUACCAGAU | 14 | 15.4 |  | 
ACAUUGCGAGGAUAUACAUGAGGAUCACCCAUGUGGUGGCAGAUACGGUAGGACUAGUGUAGAAGGUGUCAUGG | 490 | 397 |  | 
GCACGAGACUAAGGAUAUGGAGUAUCUACAUUAAACAUGAGGAUCACCCAUGUAGGGAGUAUGAUUCAGAAGGUAGAGACGUGC |  |  | 157 | 37.3
GGUACUCAAAGAGUACUUGGUCGAACAUGAGGAUCACCCAUGUAGGAUAUGCUAAGCAAGAAGUAGCAGAAGGACAUGUGCAGC | 14.8 | 56.5 |  | 
GGGUACAUGGGAGGAUAUGGGAAGAUACAUGAGGAUCACCCAUGUUUAAGAAUGCCGAGAGGCAACUAGAAGGCCCAUGUACCG |  |  | 1040 | 49
UGAAUCAAUACAGGAUAUGGUGACGCACAUGAGGAUCACCCAUGUCCGCAGCGUGCUCAGCACGCCCAGAAGGGUAUUGAUCCG |  |  |  | 84.8
AUAGCUGGGAAGUAAACUCGUGCGGCAGAAGGGUGAUACUGGACAUGAGGAUCACCCAUGUGCACACAGGAUAUGCCCGCGAGC |  |  | 207 | 35
CAGGUGUUAGGAUAUCGGAGGUUGAGGCAGACGGGAAUAUUCGAGAAGGAACAUGAGGAUCACCCAUGUAGUAG | 22.8 | 24.8 |  | 
CAGUGCAAUGUAGGAUAUGCUCAGGAUAACUGAGCAGAAGGACAUGAGGAUCACCCAUGUAAAAUGAAAGAUAAUAAAGCACUG | 16.6 | 49.9 |  | 
AAAACGUCAGGAUAUCCAAUAUAUGACAUGAGGAUCACCCAUGUUUCCACUCGUACCUCCGGAGAAGGGACUUUUU | 42.6 | 39.4 |  | 
CGCAUGUAAGGAUAUUAGUAGUAGUCAGAAUAGACUAUUACUGAGAAGGUACAUGAGGAUCACCCAUGUUAGCG | 117 | 592 |  | 
CCGGCUUAGUAGGAUAUCAGAGUCGAAAGACUCUGAGAAGGACUAACAUGAGGAUCACCCAUGUGUCCUACCGG | 15.9 | 36 |  | 
AAACAUGUCCGAGGAUAUCUGGAAACAAUUCCAAGAGAAGGCGGACAUGAGGAUCACCCAUGUCUCUCCUCAUCAAAUCCAAGU | 11.2 | 67.1 |  | 
GGAUGAUUAACAGGAUAUCAUUUGUAAAUUGGUUGAGAAGGGUUAAUGAUUUAAACGACCUGUUACAUGAGGAUCACCCAUGUU |  |  | 64.3 | 38.2
GGCUAACAUGAGGAUCACCCAUGUCGCCAAAAUCGAGGAUAUGGGUGCCAGCUCGGGCAGCCAGAAGGCGACAAAA |  |  | 225 | 33.1
